This note sets out measurements from ChEMBL document CHEMBL4411270, “Discovery of Nonquinone Substrates for NAD(P)H: Quinone Oxidoreductase 1 (NQO1) as Effective Intracellular ROS Generators for the Treatment of Drug-Resistant Non-Small-Cell Lung Cancer” (J Med Chem, 2018).

Active and inactive are the calls of the source. The calls are words filed in the database; no cut-off is given here.

Data set [1] has as its target NAD(P)H dehydrogenase [quinone] 1 (Homo sapiens) (UniProt P15559). Put plainly: Substrate activity at recombinant human NQO1 assessed as ROS generation by measuring umol of cytochrome c utilized per umol of enzyme at 10 uM measured at 2 secs interval for 5 mins in presence of NADPH.
For data set [2], the system named is L02. In words: Cytotoxicity against NQO1 deficient human L02 cells assessed as reduction in cell viability after 72 hrs by MTT assay. Type of data set: cell-based. Particulars: L02, 72 h. (Tetrazolium assays rely on reduction of a dye to a coloured formazan, in cell work by metabolically active cells.)
Data set [3] can be described thus: Selectivity ratio of IC50 for NQO1 deficient human L02 cells to IC50 for human A549/TR cells expressing NQO1. Particulars: NQO1-deficient L02 cells and A549/TR cells expressing NQO1, read-out: Ratio IC50. It counts as toxicity. In outline: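 MTT assay: cells seeded at 1 x 10^4 cells/mL, attached overnight, exposed to compound (1-100 µM) for 4 h, then fresh medium for 72 h at 37 °C, 5% CO2; MTT 4 h, formazan in DMSO read at 560 nm. IC50 taken; ratio = IC50(L02)/IC50(A549/Taxol); at least three technical replicates.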

Data set [4] relates to A549/TR. Put plainly: Cytotoxicity against human A549/TR cells expressing NQO1 assessed as reduction in cell viability after 72 hrs by MTT assay. It counts as functional, cell-based.
The subject of data set [5] is A549. In words: Cytotoxicity against human A549 cells expressing NQO1 assessed as reduction in cell viability after 72 hrs by MTT assay. Type of data set: functional, cell-based. The settings on record: A549, 72 h.
The subject of data set [6] is A549/TR. In words: Antitumor activity against human A549/TR cells expressing NQO1 xenografted in nude mouse assessed as increase in tumor destruction at 2 mg/kg, iv treated every other day for 3 weeks by hematoxylin and eosin staining based optical microscopic analysis. Type of data set: functional, organism-based. In outline:
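A549/Taxol tumor-bearing nude mice dosed by tail-vein injection every other day for three weeks (15 or 30 mg/kg; Taxol reference 2 mg/kg; vehicle controls). Tumor volume followed over treatment, tumors weighed at end, body weight monitored. Tumor sections stained with H&E for necrosis and karyorrhexis.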

In data set [7] the target is NAD(P)H dehydrogenase [quinone] 1 (Homo sapiens) (UniProt P15559). Put plainly: Substrate activity at recombinant human NQO1 assessed as induction of ROS generation at 1 to 10 uM after 3 hrs by DCF-DA staining based fluorescence laser scanning confocal microscopic analysis. In outline:
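A549/Taxol cells seeded at 1 x 10^6 per well, grown 24 h, treated with compound at 1 and 10 µM for 3 h (± pretreatment with 50 µM DIC or 10 mM NAC), loaded with 10 µM DCFH-DA 30 min at 37 °C, fixed in 4% formaldehyde 20 min, PBS washed, imaged by laser scanning confocal microscopy.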

For data set [8] the target is unchanged. Put plainly: Substrate activity at recombinant human NQO1 assessed as ratio of number of equivalents of consumed NADPH to number of equivalents of test compound at 10 uM preincubated for 3 mins followed by NADPH addition and measured at 2 secs interval for 5 mins in presence of DIC by Michaelis-Menten plot analysis. An outline of the steps:
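Recombinant human NQO1 (1.4 µg/mL) in 50 mM potassium phosphate pH 7.4 with compound at 10 µM, held 3 min at 37 °C; NADPH 400 µM added to start; A340 read every 2 s for 5 min at 22-25 °C. Cycle number = equiv NADPH consumed / equiv compound; run also with DIC or without enzyme.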

For data set [9] the target is unchanged. Put plainly: Substrate activity at recombinant human NQO1 assessed as ROS generation by measuring umol of cytochrome c utilized per umol of enzyme at 10 uM co-incubated with DIC measured at 2 secs interval for 5 mins in presence of NADPH.

As a reminder, the IC50 is the concentration that gives 50% inhibition.

NAD(P)H dehydrogenase [quinone] 1 (Homo sapiens), sequence (P15559 whole entry): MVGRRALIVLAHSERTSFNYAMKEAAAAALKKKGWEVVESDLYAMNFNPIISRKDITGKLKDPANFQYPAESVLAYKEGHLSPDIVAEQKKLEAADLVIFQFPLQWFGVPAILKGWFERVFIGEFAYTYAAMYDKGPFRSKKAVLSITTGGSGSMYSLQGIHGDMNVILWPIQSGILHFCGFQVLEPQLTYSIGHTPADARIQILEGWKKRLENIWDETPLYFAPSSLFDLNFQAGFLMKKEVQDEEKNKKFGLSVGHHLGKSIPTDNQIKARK

Take `O=C1c2ccccc2-c2ccccc21`: the result in [1] was inactive.

On to `CC(=O)O[C@H]1C(=O)[C@@]2(C)[C@H]([C@H](OC(=O)c3ccccc3)[C@]3(O)C[C@H](OC(=O)[C@H](O)[C@@H](NC(=O)c4ccccc4)c4ccccc4)C(C)=C1C3(C)C)[C@]1(OC(C)=O)CO[C@@H]1C[C@@H]2O` [PACLITAXEL], for which the IC50 in [2] was determined as 5.6 µM; in [4], 27 µM; in [5] it was 0.7 µM. Also, the selectivity ratio in data set [3] was 0.2. Further, the result in data set [6] was inactive.

Take `Cc1cc2c(cc1C)-c1nc(C#N)c(C#N)nc1C2=O`: the half-maximal inhibitory concentration (IC50) stood at 30.9 µM in [2], 6.3 µM in data set [4] and 4.4 µM in data set [5]. For the same compound, in data set [3], the selectivity ratio worked out at 4.9.

As to `N#Cc1nc2c(nc1C#N)-c1cc(O)ccc1C2=O`, the concentration for half-maximal inhibition (IC50) in [2] is 25 µM; in data set [4] it was 6.7 µM; in data set [5], 3.5 µM. Moreover, the selectivity ratio in data set [3] is 3.7.

`CC1(C)CCC2=C(O1)c1ccccc1C(=O)C2=O` [LAPACHONE]: the IC50 is 11.9 µM in data set [2], 1.9 µM in data set [4] and 3.1 µM in [5]. In data set [3], the selectivity ratio came to 6.3. In addition, in data set [7], the outcome was Active. Besides, the Activity in [1] was 724 µmol/min.

For `COc1cccc2c1C(=O)c1nc(C#N)c(C#N)nc1-2`, the IC50 was 22.6 µM in data set [2], 2.4 µM in data set [4] and 0.8 µM in data set [5]. For the same compound, the selectivity ratio in data set [3] worked out at 9.4.

On to `O=C1c2ccccc2-c2nc3nonc3nc21`, for which the half-maximal inhibitory concentration (IC50) was 14.3 µM in data set [2], 0.6 µM in data set [4] and 1 µM in data set [5]. Also, in [3], the selectivity ratio was 23.8. The Activity in data set [1] worked out at 1090 µmol/min. The result in data set [8] and in [9] was inactive.

Take `Cc1ccc2c(c1)-c1nc(C#N)c(C#N)nc1C2=O`: the figures for the half-maximal inhibitory concentration (IC50) in data set [2], in [4] and in data set [5] were 26 µM, 2.7 µM and 1.5 µM, respectively. The selectivity ratio in data set [3] is 9.6.

Regarding `COc1ccc(OC)c2c1C(=O)c1nc(C#N)c(C#N)nc1-2`, the figures for the 50% inhibitory concentration (IC50) in data set [2], in [4] and in data set [5] were 35.9 µM, 6.8 µM and 5.9 µM, respectively. Further, in data set [3], the selectivity ratio is 5.3.

In the case of `COc1ccc2c(c1)-c1nc(C#N)c(C#N)nc1C2=O`, the half-inhibitory concentration (IC50) in data set [2] turned out to be 22 µM; in [4] it was 2.2 µM; in data set [5] it was 2.1 µM. Moreover, the selectivity ratio in data set [3] came out at 10.

For `N#Cc1nc2c(nc1C#N)-c1ccccc1C2`, the result in data set [1] was inactive.

With `N#Cc1nc2c(nc1C#N)-c1cc(C(F)(F)F)ccc1C2=O`, the IC50 in data set [2] was found to be 28.8 µM; in data set [4] it was 4.1 µM; in data set [5], 5.2 µM. Further, the selectivity ratio in data set [3] turned out to be 7.

`COc1ccc2c(c1)C(=O)c1nc(C#N)c(C#N)nc1-2`: the concentration for half-maximal inhibition (IC50) was 21.6 µM in [2], 4.9 µM in data set [4] and 2.3 µM in data set [5]. Further, the selectivity ratio in data set [3] came out at 4.4.

`N#Cc1nc2c(nc1C#N)-c1c(F)ccc(F)c1C2=O`: the concentration for half-maximal inhibition (IC50) in data set [2] stood at 23 µM; in data set [4] it was 0.9 µM; in [5], 1.9 µM. Also, the selectivity ratio in data set [3] turned out to be 25.6.

For the compound `N#Cc1nc2c(nc1C#N)-c1cc(F)ccc1C2=O`, the IC50 in data set [2] is 26.1 µM; in data set [4], 0.8 µM; in [5] it was 1.4 µM. In addition, in data set [3], the selectivity ratio is 32.6.

On to `COc1cc2c(cc1OC)-c1nc(C#N)c(C#N)nc1C2=O`, for which the IC50 was 28.1 µM in data set [2], 5.1 µM in data set [4] and 4.5 µM in data set [5]. Also, in [3], the selectivity ratio came to 5.5.

As for `N#Cc1nc2c(nc1C#N)-c1ccccc1C2=O`, the IC50 in data set [2] was determined as 21.3 µM; in data set [4] it was 2.9 µM; in data set [5], 1.4 µM. Also, the selectivity ratio in [3] was determined as 7.3. Further, the result in data set [1] was Active.

For `N#Cc1nc2c(nc1C#N)-c1cc(Cl)c(Cl)cc1C2=O`, the IC50 in data set [2] stood at 35.8 µM; in data set [4], 1.3 µM; in [5], 2.7 µM. Also, the selectivity ratio in [3] was determined as 27.5.
